Measured values as given in ChEMBL document CHEMBL1126988, “Quinolone antibacterials containing the new 7-[3-(1-aminoethyl)-1- pyrrolidinyl] side chain: the effects of the 1-aminoethyl moiety and its stereochemical configurations on potency and in vivo efficacy” (J Med Chem, 1993).
≈ marks a conversion by molar mass, not a printed value.

Assays:
Staphylococcus aureus [1] = assay: Minimum inhibitory concentration was evaluated in vitro against Staphylococcus aureus UC 76; format: functional
How it was run: (§1)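 Standard microtitration broth assay against a panel of 10 Gram-positive and Gram-negative organisms. MIC read in µg/mL and averaged over multiple experiments.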

Escherichia coli [2] = assay: Antibacterial activity in vitro against Escherichia coli Vogel; format: functional; how it was run: as §1
Streptococcus pyogenes [3] = assay: Antibacterial activity measured as mouse protection against Streptococcus pyogenes C 203 after subcutaneous administration; format: functional; conditions: for ED50: Streptococcus pyogenes, C 203, sc, read-out: PD50
Streptococcus pyogenes [4] = assay: Minimum inhibitory concentration was evaluated in vitro against Streptococcus pyogenes C 203; format: functional; how it was run: as §1
Staphylococcus aureus [5] = assay: Minimum inhibitory concentration was evaluated in vitro against Staphylococcus aureus H 228; format: functional; how it was run: as §1
Klebsiella pneumoniae = assay: Minimum inhibitory concentration was evaluated in vitro against Klebsiella pneumoniae MGH2; format: functional; how it was run: as §1
Pseudomonas aeruginosa = assay: Minimum inhibitory concentration was evaluated in vitro against Pseudomonas aeruginosa UI-18; format: functional; how it was run: as §1
Streptococcus pyogenes [6] = assay: Compounds were evaluated in vivo for antibacterial activity for mouse protection against Streptococcus pyogenes C 203 after oral administration; format: functional; conditions: for ED50: C 203, po, read-out: PD50
Providencia rettgeri = assay: Minimum inhibitory concentration was evaluated in vitro against Providencia rettgeri M1771; format: functional; how it was run: as §1
Mus musculus [7] = species on record: Mus musculus; assay: Compounds was evaluated for phototoxicity no-effect dose in mouse; format: functional
How it was run: (§2)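 Depilated female CD-1 mice, five per dose plus controls. Animals are dosed orally and then exposed daily to UV-A (320–400 nm) for 3 h, for up to 4 days or until a definite positive response. Redness or erythema relative to controls, read 24 h after irradiation, counts as positive. Reported as the highest dose with no effect (mg/kg).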

[8] = Clonogenic cytotoxicity against hamster V-79 cells; format: functional, Cricetulus griseus, V79
How it was run: (§3)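 Chinese hamster V-79 cells grown overnight, then drug-treated for 3 h at 37 °C. Medium is replaced with fresh medium and cells are incubated 5 days to allow colony formation. IC50 (µg/mL) is the concentration inhibiting colony formation by 50% relative to control.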

Streptococcus pneumoniae [9] = assay: Minimum inhibitory concentration was evaluated in vitro against Streptococcus pneumoniae SV-1; format: functional; how it was run: as §1
Enterobacter cloacae = assay: Minimum inhibitory concentration in vitro against Enterobacter cloacae MA 2646; format: functional
Enterococcus faecalis = assay: Minimum inhibitory concentration was evaluated in vitro against Enterococcus faecalis MGH-2; format: functional; how it was run: as §1
Streptococcus pneumoniae [10] = assay: Antibacterial activity expressed as Minimum inhibitory concentration was evaluated in vitro against Streptococcus pneumoniae SV-1; format: functional
How it was run: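 Standard microtitration broth MIC (μg/mL), averaged from multiple experiments; one of a 10-organism Gram-positive/Gram-negative panel.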

Streptococcus pyogenes [11] = assay: Compounds were evaluated in vivo for antibacterial activity for mouse protection against Streptococcus pyogenes C 203 after subcutaneous administration; format: functional; conditions: C 203, sc, read-out: PD50
DNA gyrase = DNA gyrase (Escherichia coli, UniProt P0AES4+P0AES6); assay: Inhibition against DNA gyrase; format: protein-complex assay
Mus musculus [12] = species on record: Mus musculus; assay: Compounds were evaluated for phototoxicity no-effect dose in mouse; format: functional; how it was run: as §2
Escherichia coli [13] = assay: Antibacterial activity against Escherichia coli Vogel after subcutaneous administration in mouse; format: functional; conditions: Escherichia coli, sc; read-out: PD50
Escherichia coli [14] = assay: Antibacterial activity against Escherichia coli Vogel after oral administration in mouse; format: functional; conditions: for ED50: Escherichia coli, po, read-out: PD50
Streptococcus pyogenes [15] = assay: Antibacterial activity expressed as Minimum inhibitory concentration was evaluated in vitro against Streptococcus pyogenes C 203; format: functional; how it was run: as §1
[16] = Compound was evaluated for clonogenic cytotoxicity against hamster V-79 cells; 50% Inhibition; format: functional, cell-based; conditions: Cricetulus griseus, V79; how it was run: as §3
[17] = Escherichia coli, read-out: MIC
[18] = Staphylococcus aureus, read-out: MIC
[19] = Klebsiella pneumoniae, read-out: MIC
[20] = Pseudomonas aeruginosa, read-out: MIC
[21] = Providencia rettgeri, read-out: MIC
[22] = Enterobacter cloacae, read-out: MIC
[23] = Enterococcus faecalis, read-out: MIC
[24] = Streptococcus pyogenes, read-out: MIC
[25] = Streptococcus pneumoniae, read-out: MIC

Structure (SMILES) | MIC (Escherichia coli [2]; [17]) [µg/mL] | MIC (Staphylococcus aureus [5]; [18]) [µg/mL] | MIC (Klebsiella pneumoniae; [19]) [µg/mL] | MIC (Pseudomonas aeruginosa; [20]) [µg/mL] | MIC (Providencia rettgeri; [21]) [µg/mL] | MIC (Enterobacter cloacae; [22]) [µg/mL] | MIC (Enterococcus faecalis; [23]) [µg/mL] | MIC (Staphylococcus aureus [1]; [18]) [µg/mL] | MIC (Streptococcus pyogenes [4]; [24]) [µg/mL] | IC50 (DNA gyrase) [nM] | ED50 (Streptococcus pyogenes [3]) [mg/kg] | ED50 (Escherichia coli [13]) [mg/kg] | ED50 (Streptococcus pyogenes [6]; Streptococcus pyogenes) [mg/kg] | MIC (Streptococcus pneumoniae [9]; [25]) [µg/mL] | ED50 (Escherichia coli [14]) [mg/kg] | also measured
CN[C@@H](C)[C@@H]1CCN(c2nc3c(cc2F)c(=O)c(C(=O)O)cn3C2CC2)C1 (mixture of isomers) | 0.1 | 0.1 | 0.2 | 1.6 | 0.4 | 0.1 | 0.1 |  |  |  |  |  |  |  |  | MIC (Staphylococcus aureus [1]): 0.013 µg/mL; PD50 (Streptococcus pyogenes [3]): 2 mg/kg; MIC (Streptococcus pyogenes [4]): 0.025 µg/mL; PD50 (Streptococcus pyogenes [6]): 2 mg/kg; Dose (Mus musculus [7]): 18 mg/kg; Cytotoxicity [8]: 130 µg/mL; MIC (Streptococcus pneumoniae [9]): 0.013 µg/mL
CCN[C@@H](C)[C@H]1CCN(c2nc3c(cc2F)c(=O)c(C(=O)O)cn3C2CC2)C1 | 0.4 (≈ 1.03 µM) | 0.8 (≈ 2.06 µM) | 0.8 (≈ 2.06 µM) | 6.3 (≈ 16.2 µM) | 3.1 (≈ 7.98 µM) | 0.8 (≈ 2.06 µM) | 0.8 (≈ 2.06 µM) | 0.4 (≈ 1.03 µM) | 0.4 (≈ 1.03 µM) |  |  |  |  |  |  | MIC (Streptococcus pneumoniae [10]): 0.2 µg/mL (≈ 0.515 µM); ED50 (Streptococcus pyogenes [11]): 12 mg/kg; ED50 (Streptococcus pyogenes [6]): 12 mg/kg
C[C@@H](N)[C@H]1CCN(c2nc3c(cc2F)c(=O)c(C(=O)O)cn3-c2ccc(F)cc2F)C1 (racemic) | 0.1 (≈ 0.231 µM) | 0.05 (≈ 0.116 µM) | 0.2 (≈ 0.463 µM) | 0.8 (≈ 1.85 µM) | 0.4 (≈ 0.925 µM) | 0.2 (≈ 0.463 µM) | 0.025 (≈ 0.0578 µM) | 0.006 (≈ 0.0139 µM) |  | 1160 | 1 | 1 | 1 | 0.006 (≈ 0.0139 µM) |  | Dose (Mus musculus [12]): >100 mg/kg; PD50 (Escherichia coli [14]): 3 mg/kg; Cytotoxicity [8]: 280 µg/mL; MIC (Streptococcus pyogenes [15]): 6 ng/mL (≈ 0.0139 µM)
C[C@@H](N)[C@H]1CCN(c2cc3c(cc2F)c(=O)c(C(=O)O)cn3C2CC2)C1 (racemic) |  |  |  |  |  |  |  | 0.025 (≈ 0.0696 µM) |  | 1390 |  | 1 |  |  | 47 | MIC (Escherichia coli [2]): 0.05 µg/mL (≈ 0.139 µM); PD50 (Streptococcus pyogenes [3]): 1 mg/kg; MIC (Streptococcus pyogenes [4]): 0.003 µg/mL (≈ 0.00835 µM); MIC (Staphylococcus aureus [5]): 0.05 µg/mL (≈ 0.139 µM); MIC (Klebsiella pneumoniae): 0.1 µg/mL (≈ 0.278 µM); MIC (Pseudomonas aeruginosa): 0.4 µg/mL (≈ 1.11 µM); PD50 (Streptococcus pyogenes [6]): 11 mg/kg; MIC (Providencia rettgeri): 0.2 µg/mL (≈ 0.556 µM); MIC (Streptococcus pneumoniae [9]): 0.013 µg/mL (≈ 0.0362 µM); MIC (Enterobacter cloacae): 0.05 µg/mL (≈ 0.139 µM); MIC (Enterococcus faecalis): 0.025 µg/mL (≈ 0.0696 µM)
NCC1CCN(c2nc3c(cc2F)c(=O)c(C(=O)O)cn3C2CC2)C1 (configuration not stated) | 0.05 (≈ 0.144 µM) | 0.1 (≈ 0.289 µM) | 0.1 (≈ 0.289 µM) | 0.2 (≈ 0.577 µM) | 0.4 (≈ 1.15 µM) | 0.1 (≈ 0.289 µM) | 0.025 (≈ 0.0722 µM) | 0.003 (≈ 0.00866 µM) | 0.025 (≈ 0.0722 µM) | 2170 | 4 | 1 | 39 | 0.1 (≈ 0.289 µM) | 17 | 
NCC1CCN(c2cc3c(cc2F)c(=O)c(C(=O)O)cn3C2CC2)C1 (configuration not stated) | 0.05 (≈ 0.145 µM) | 0.05 (≈ 0.145 µM) | 0.1 (≈ 0.29 µM) | 0.8 (≈ 2.32 µM) | 0.2 (≈ 0.579 µM) | 0.1 (≈ 0.29 µM) | 0.05 (≈ 0.145 µM) | 0.006 (≈ 0.0174 µM) | 0.013 (≈ 0.0376 µM) | 1450 | 4 | 2 | > 100 | 0.013 (≈ 0.0376 µM) | > 100 | 
CN[C@H](C)[C@@H]1CCN(c2nc3c(cc2F)c(=O)c(C(=O)O)cn3C2CC2)C1 | 0.1 (≈ 0.267 µM) | 0.1 (≈ 0.267 µM) | 0.2 (≈ 0.534 µM) | 1.6 (≈ 4.27 µM) | 0.4 (≈ 1.07 µM) | 0.1 (≈ 0.267 µM) | 0.1 (≈ 0.267 µM) | 0.05 (≈ 0.134 µM) | 0.05 (≈ 0.134 µM) |  |  | 1 |  | 0.025 (≈ 0.0668 µM) | 5 | Dose (Mus musculus [12]): 30 mg/kg; IC50 [16]: 88 µg/mL (≈ 235 µM)
